Screening results deposited in PubChem BioAssay by Sanford-Burnham Center for Chemical Genomics.
XBP1 UPR activ – adaptive UPR (XBP1) activation; AID 463104; hit rate 0.33% among 330,000; activation, % at 20 µM; CHO-XBP1 luciferase reporter, IRE1-XBP1 UPR activation, luminescence; percent of tunicamycin response, DMSO as zero;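 active = versus positive control, 20 µM dose yields 30% or more activation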;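 note: 100% = tunicamycin at 10 µg/mL and 0% = DMSO only wells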
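Material: IRE1-XBP1 luciferase reporter CHO line / Quantity: one thousand reporter cells per well / Buffer or medium: F12 with 10% serum / Compound: 20 µM single concentration, DMSO 1% / Times: 6 h treatment, 37 °C / Detection: Steady-Glo luciferase glow luminescence, 10 min after reagent addition / Benchmarks: tunicamycin high, DMSO low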
UBC13 polyUb – human UBC13 polyubiquitination inhibition. inhibition, % at 20 µM. hit rate 0.47% among 330,000. P61088. UBC13 polyubiquitin chain formation, TR-FRET; in the data active = inhibition above about 45%, passing the limit was not always enough
UPR CHOP act – apoptotic UPR (CHOP) activation; CHO-CHOP luciferase reporter, luminescence; percent of tunicamycin response over DMSO baseline; activation, % at 10 µM; hit rate 0.34% among 330,000;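 active = at 10 µM dose, activation of 40% or more, normalized to positive control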;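 note: 100% = tunicamycin at 10 µg/mL and 0% = DMSO alone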
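Evaluation: % reporter activation, DMSO baseline versus tunicamycin full activation; System: CHO-CHOP luciferase reporter cell line; Input: 500 cells/well; Incubation: 6 h compound treatment, 37 °C; Measured by: Steady-Glo luciferase luminescence; Dosing: one dose, 10 µM in 0.5% DMSO; Buffer or medium: F12 medium, 10% FBS; Benchmarks: positive tunicamycin 10 µg/mL, negative DMSO alone.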
Mdm2-MdmX inh – human Mdm2/MdmX binding inhibition. inhibition, % at 8 µM. O15151+Q00987. hit rate 3% among 330,000. AID 485346. SaOS-2 split-luciferase Mdm2/MdmX complementation, luminescence;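 active = inhibition of at least 50% at 8 µM in the primary screen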
Apaf-1 inh – blocks human Apaf-1 apoptosome activity; O14727; reconstituted apoptosome caspase-3 activity, DEVD-Rh110 fluorescence; inhibition, % at 20 µM; hit rate 0.71% among 330,000; active = inhibition of at least 40% at 20 µM;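 note: plate controls were DMSO wells for no effect and DEVD-CHO caspase inhibitor wells for full effect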
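System: reconstituted apoptosome with Apaf-1, cytochrome c, caspase-9, procaspase-3, dATP; Signal: Rh110 fluorescence intensity; Schedule: 30 min compound preincubation, 50 min activation, room temperature; Reagent: cytochrome c trigger plus (Z-DEVD)2-Rh110 caspase-3 substrate.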
Mdm2-MdmX conf – human Mdm2/MdmX binding inhibition, confirmed; luminescent assay; AID 489028; shares compounds with Mdm2-MdmX inh; inhibition, % at 8 µM; hit rate 55% among 10,000; in the data active = inhibition above about 40%
FLuc counter – counter-screen for Mdm2/MdmX inhibitors: full-length luciferase; shares compounds with Mdm2-MdmX inh; SaOS-2 full-length luciferase counterscreen, luminescence; inhibition, % at 8 µM; hit rate 77% among 6,200; AID 504607;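 active = mean inhibition at 8 µM reaching about 37%, which flags the compound as non-specific, limit read from the data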;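 note: p53-null SaOS-2 cells with luciferase driven by a doxycycline-inducible promoter; compound on cells about two nights before reading with doxycycline added after day one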
An asterisk follows results filed as active; . = not tested or not shown; + = active, no number. Only some compounds are listed: those with a hit (about 4.1% of all), similar ones and a draw of the others.

SMILES | XBP1 UPR activ | UBC13 polyUb | UPR CHOP act | Mdm2-MdmX inh | Apaf-1 inh | Mdm2-MdmX conf | FLuc counter
COc1ccc(CN2CCN(C(=O)c3cc(-c4cccnc4)nc4ccc(Cl)cc34)CC2)c(OC)c1OC | 3 | -8 | 1 | 51* | 6 | 49* | 73*
CCOC(=O)N1CCN(C(=O)c2ccc3c(c2)N=C(CC)c2cc(C)ccc2S3)CC1 | -2 | -6 | 1 | 12 | 31 | . | .
O=C(c1cn(-c2ccccc2)nc1-c1cccs1)N1CCN(c2ccccc2)CC1 | 2 | 4 | 1 | 59* | 12 | 48* | 64*
Cc1ccc(NC(=O)CSc2nsc(SCC(=O)Nc3ccc(C)cc3C)c2C#N)c(C)c1 | 1 | -14 | 10 | 83* | -16 | 23 | .
Cc1cccc(CS(=O)(=O)c2ncc(Cl)c(C(=O)Nc3c(C)cccc3C)n2)c1 | -2 | -6 | 26 | 94* | 4 | 86* | 51*
Cc1cccc(N2CCN(C(=O)c3cn(C)c(=O)c4c3c3ccccc3n4C)CC2)c1C | -1 | 10 | -2 | 59* | 25 | 45* | 64*
CN(C)S(=O)(=O)c1ccc(NC(=O)N2CCN(c3ccccc3)CC2)cc1 | -3 | 2 | -2 | 12 | -2 | . | .
NNc1ncnc2scc(-c3ccc(Cl)cc3)c12 | -2 | -1 | 1 | -2 | -3 | . | .
COc1cc(OC)cc(-c2oc(=O)c3cc(OC)c(OC)cc3c2/C=C/c2ccc(F)cc2)c1 | 0 | 6 | 3 | 18 | 13 | . | .
CCC(/C=C1\Sc2ccc(OC)cc2N1CCO)=C\c1sc2ccc(OC)cc2[n+]1CCO | -3 | 40 | -5 | 72* | 23 | 22 | .
NC(N)=NN=C1CCC(c2ccccc2)CC1 (configuration not stated) | -2 | 11 | -1 | -6 | 6 | . | .
C/C(=N/NC(=O)c1cccs1)c1ccc(NC(=O)COc2ccc(Cl)cc2Cl)cc1 | 9 | -4 | 16 | 75* | -4 | 11 | .
COc1ccccc1NCC(=O)N/N=C/c1c(O)ccc2ccccc12 | -4 | -6 | 0 | 87* | 20 | 77* | 25
CN(C)CCCN(C(=O)CCS(=O)(=O)c1ccccc1)c1nc2cc3c(cc2s1)OCO3 | -6 | 12 | -5 | 66* | -4 | 61* | 56*
O=C(Nc1nccs1)c1cc(-c2ccccn2)nc2c(Cl)cccc12 | -2 | -2 | -1 | 78* | -6 | 25 | .
Nc1ncnc2c1ncn2[C@@H]1O[C@H](CNCc2ccccc2OCC(=O)N2CCCCC2)[C@@H](O)[C@H]1O | 4 | 7 | 1 | -4 | -10 | . | .
Cc1ccc(S(=O)(=O)N2[C@@H](c3ccccc3F)C(C(=O)O)=CC[C@H]2c2cccs2)cc1 | 0 | -14 | 3 | 2 | 17 | . | .
COc1ccc(OC)c(C(C[N+](=O)[O-])c2c(C)cc3ccccn23)c1 (configuration not stated) | -13 | -11 | 35 | 68* | 11 | 49* | 11
O=C(Oc1c(-c2ccccc2)c(=O)n2c3c(cccc13)CC2)c1ccccc1 | 5 | 2 | 6 | 48 | 12 | . | .
CCCCNC(=S)Nc1cccc2cnccc12 | 0 | -10 | -2 | -1 | -7 | . | .
O=C(OCC(=O)c1ccc(Cl)s1)c1ccc(CO)cc1 | 8 | -3 | 4 | -8 | 6 | . | .
COc1ccc(Nc2nc(-c3ccccc3F)nc3ccccc23)cc1OC | 16 | 5 | 1 | 55* | 7 | 33 | .
CCN1CCN(c2ncc(C(=O)Nc3cc(Cl)ccc3OC)c3ccccc23)CC1 | 1 | 28 | 1 | 54* | 10 | 3 | .
Cc1ccc(N2CC(C(=O)Nc3nccs3)CC2=O)cc1Cl (configuration not stated) | -4 | 12 | -1 | 84* | -10 | 69* | +
Cc1ccc(/C(N)=N/OC(=O)c2ccc(F)cc2)cc1 | -1 | 13 | 5 | 59* | -16 | 16 | .
SMILES | XBP1 UPR activ | UBC13 polyUb | UPR CHOP act | Mdm2-MdmX inh | Apaf-1 inh | Mdm2-MdmX conf | FLuc counter
O=C(Nc1ccc(N2CCOCC2)cc1N1CCOCC1)c1ncoc1-c1cccc(F)c1 | 0 | 1 | -1 | 33 | 18 | . | .
CC(C)(C)C(=O)Nc1cccc(S(=O)(=O)NC2=NCCC2)c1 | 0 | 0 | -1 | 24 | 5 | . | .
COC(=O)/C=c1/s/c(=C(\C#N)C(=O)NCc2ccco2)n(-c2ccccc2)c1=O | -3 | -10 | 1 | 11 | 8 | . | .
COc1cccc(CNCCc2c[nH]c3ccccc23)c1OCc1ccc(F)cc1 | -4 | 36 | -1 | 68* | 11 | 38 | .
CCCOc1ccc(/C=N/NC(=O)CN2CCCCC2)cc1OCC | -3 | -2 | 0 | 1 | -18 | . | .
Cc1nc(C(F)(F)F)c(C(=O)O)cc1-c1nc(-c2ccccc2)cs1 | -3 | -9 | 1 | -3 | 11 | . | .
C=CCOc1ccc(CN(C)CC(O)COc2cccc3ccccc23)cc1 (configuration not stated) | 3 | 12 | -2 | 23 | 23 | . | .
Cc1ccc(-c2nc3cccnc3s2)cc1NC(=O)c1ccco1 | -1 | -6 | 7 | -20 | 3 | . | .
COc1ccc2c(c1OC)CN(C)CCc1cc3c(cc1C(O)C2)OCO3 (configuration not stated) | -4 | 3 | 3 | 18 | 6 | . | .
CN(CC(=O)Nc1ccc(Cl)cc1)C(=O)CCc1nc2sc3c(c2c(=O)[nH]1)CCCC3 | -2 | -1 | -1 | 86* | 12 | 50* | 96*
CC(C)N1C(=O)/C(=C/c2nc3ccccc3c(=O)n2-c2ccccc2)c2ccccc21 | 11 | 3 | 5 | 78* | 12 | 54* | 37*
C=C1/C=C(\C)[C@](C)(O)C[C@H](O)CC(=O)[C@H](O)[C@@H](O)[C@H](C)C[C@H](C)OC(=O)/C(C)=C/CC/C=C/[C@@H]2O[C@H]2C[C@H](C)C1 | 9 | 10 | 20 | 97* | 21 | -28 | .
CCN1CCN(c2ccc(S(=O)(=O)N3CCCCC3)cc2NC(=O)/C=C/c2cccc(OC)c2OC)CC1 | -6 | 10 | 2 | 75* | 23 | 50* | 77*
Cc1ccc(N(Cc2cc(=O)[nH]c3ccccc23)C(=O)CCl)c(C)c1 | -4 | 5 | 6 | 100* | 8 | 100* | 54*
Cc1nc(C(=O)NCCC(C)C)sc1C1(C)CC(c2cccc([N+](=O)[O-])c2)=NO1 (configuration not stated) | -4 | 6 | 0 | 47 | 20 | . | .
O=S1(=O)[C@H]2C[C@@H]3CC[C@]2(CN1Cc1cccc(F)c1)O3 | 0 | 0 | -1 | 6 | 2 | . | .
